pIC50: −log10 of the molar value. The source made the active and inactive calls. No cut-off for these calls is given here.

Series [1] has as its system Rattus norvegicus. Nature of the series: Antioxidant activity in Sprague-Dawley rat brain tissue model of transient middle cerebral artery occlusion stroke model assessed as malondialdehyde levels per mg of protein at 380 mg/kg administered via oral gavage for 7 days after ischemia onset measured 24 hrs after reperfusion (reference value: 1.46 nmol). It is filed as functional. Conditions: in the assay text read “before ischemia onset” for “after ischemia onset”. The gist of the method: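 Male SD rats (280–320 g; n = 12 per group) were gavaged daily for 7 days, with 0.5% CMC-Na as vehicle. Two hours after the last dose they were anesthetized with chloral hydrate (300 mg/kg ip) and underwent 2 h MCAO followed by reperfusion. Brains were taken 24 h after reperfusion, rinsed in cold saline and stored at −70 °C. Protein was quantified, then GSH, SOD, GSH-Px and MDA were measured by kits. Mean ± SD, n = 6, ANOVA/Tukey.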

Series [2] relates to Rattus norvegicus. Description: Antioxidant activity in Sprague-Dawley rat brain tissue model of transient middle cerebral artery occlusion stroke model assessed as increase in superoxide dismutase levels per mg of protein at 380 mg/kg […] measured 24 hrs after reperfusion by nitroblue tetrazolium assay relative to control. It is filed as functional.
Series [3] has as its system Liver. Nature of the series: Induction of hydrogen sulfide release in rat liver homogenate at 100 uM after 60 mins by microplate reader method (reference value: 1.03 to 1.21%). It is filed as functional, tissue-based. In a few lines: (§1)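 Compound was incubated at 37 °C for 0–90 min with fresh rat liver homogenate. The reaction was stopped with 1% zinc acetate and 10% trichloroacetic acid. N,N-dimethyl-p-phenylenediamine sulfate in 7.2 M HCl and FeCl3 in 1.2 M HCl were added, and absorbance was read at 670 nm after 10 min. Values were calculated against an NaHS standard curve as cumulative % conversion to H2S, n = 6.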

Series [4] can be described thus: Induction of nitric oxide release in potassium phosphate buffer at pH 7.4 at 0.1 mM after 150 mins by Griess assay. It counts as physicochemical. Conditions: pH 7.4, 2.5 h, 100 µM. In a few lines: (§2)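 Compound (0.1 mM) in PBS pH 7.4 containing 2% DMSO and 5.0 mM L-cysteine was held at 37 °C for 15–300 min. Samples were taken every 15 min up to 120 min, then every 30 min. Each sample was reacted with Griess reagent for 10 min at 37 °C and absorbance read at 540 nm. Nitrite was quantified from a nitrite standard curve. Means reported; intra-group variation <10%.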
A general note: Nitrite, measured by Griess reagent, commonly stands in for NO production.

For series [5], the system named is Liver. Nature of the series: Induction of hydrogen sulfide release in rat liver homogenate at 100 uM after 15 mins by microplate reader method (reference value: 1.03 to 1.21%). It is filed as functional, tissue-based. In a few lines:
as §1

Series [6] can be described thus: Induction of nitric oxide release in potassium phosphate buffer at pH 7.4 at 0.1 mM after 15 mins by Griess assay. It counts as physicochemical. As to conditions: pH 7.4, 0.25 h, 100 µM. The gist of the method:
as §2

Series [7] in a line: Antiplatelet activity in rabbit platelet-rich plasma assessed as inhibition of ADP-induced platelet aggregation preincubated for 5 mins followed by addition of ADP measured within 5 mins by Borns turbidimetric method. It is filed as functional. As to conditions: Oryctolagus cuniculus. The gist of the method:
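Platelet-rich plasma from citrated rabbit carotid blood was preincubated in duplicate at 37 °C for 5 min with compound at 0.1, 0.2, 0.4, 0.8 or 1.6 mM. ADP-induced aggregation was then recorded turbidimetrically, as maximal light transmission within 5 min. Inhibition was calculated versus vehicle control, and IC50 values were derived. Mean ± SD, n = 6, ANOVA/Tukey.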

A short description of series [8]: Induction of nitric oxide release in potassium phosphate buffer at pH 7.4 at 0.1 mM after 75 mins by Griess assay. It counts as physicochemical. Conditions: pH 7.4, 1.25 h, 100 µM. In a few lines: as §2
Series [9] concerns Rattus norvegicus. Nature of the series: Neuroprotective activity in Sprague-Dawley rat model of transient middle cerebral artery occlusion stroke model assessed as reduction in neurological deficit at 380 mg/kg […] measured 24 hrs after middle cerebral artery occlusion by Longa's method. It is filed as functional, organism-based.
The test system of series [10] is Rattus norvegicus. Nature of the series: Antioxidant activity in Sprague-Dawley rat brain tissue model of transient middle cerebral artery occlusion stroke model assessed as increase in glutathione peroxidase levels per mg of protein at 380 mg/kg […] measured 24 hrs after reperfusion by DTNB assay relative to control. It counts as functional.
The test system of series [11] is Rattus norvegicus. Description: Antioxidant activity in Sprague-Dawley rat brain tissue model of transient middle cerebral artery occlusion stroke model assessed as increase in superoxide dismutase levels per mg of protein at 80 mg/kg […] measured 24 hrs after reperfusion by nitroblue tetrazolium assay relative to control. It counts as functional.
A short description of series [12]: Induction of nitric oxide release in potassium phosphate buffer at pH 7.4 at 0.1 mM after 240 mins by Griess assay. It counts as physicochemical. As to conditions: pH 7.4, 4 h, 100 µM. The gist of the method: as §2
A short description of series [13]: Induction of nitric oxide release in potassium phosphate buffer at pH 7.4 at 0.1 mM after 30 mins by Griess assay. It counts as physicochemical. As to conditions: pH 7.4, 0.5 h, 100 µM. The gist of the method: as §2

For `CCCCC(OC(=O)CN1CCN(CCCCCOc2ccc(-c3cc(=S)ss3)cc2)CC1)c1ccccc1C(=O)Oc1ccc(/C=C/C(=O)OCCO[N+](=O)[O-])cc1OC` (racemic), the Activity was determined as 0.86 nmol in the series on Rattus norvegicus [1]; 32.02% in the series with Rattus norvegicus [2]; 4.25% with Liver [3]; 10.23 µM in [4]; 2.83% in the series with Liver [5]; 3.16 µM in series [6]. Moreover, the Activity in series [8] came to 8.48 µM; in the series on Rattus norvegicus [10], 69.26%; in the series with Rattus norvegicus [11], 23.07%; in series [12], 10.35 µM; in series [13], 5.48 µM. Further, in series [7], the pIC50 is 3.85. In addition, in the series on Rattus norvegicus [9], the result was Active.

As a reminder, the pIC50 is the IC50 on a negative log10 scale, so that one unit is a factor of ten.

For the origin of these results see ChEMBL document CHEMBL3792374, “Discovery of a ring-opened derivative of 3-n-butylphthalide bearing NO/H2S-donating moieties as a potential anti-ischemic stroke agent” (Eur J Med Chem, 2016).
